The target of assay [1] is Mu-type opioid receptor (Rattus norvegicus, UniProt P33535). As to the kind of experiment: Displacement of [3H]DAMGO from mu-opioid receptor in Sprague-Dawley rat brain P2 synaptosome membrane. The assay is classed as tissue-based. The method in brief: (§1)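 Competition binding at equilibrium, 2.5 h at room temperature (23 °C), on rat brain P2 synaptosomes. Filters were soaked in 0.1% polyethylenimine and washed three times with ice-cold buffered BSA. Duplicate assays used 5-8 doses and 3-5 independent membrane preparations. Ki was derived by Cheng-Prusoff; means ± SE.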
Chain of Mu-type opioid receptor (Rattus norvegicus, UniProt P33535) (P33535 whole entry): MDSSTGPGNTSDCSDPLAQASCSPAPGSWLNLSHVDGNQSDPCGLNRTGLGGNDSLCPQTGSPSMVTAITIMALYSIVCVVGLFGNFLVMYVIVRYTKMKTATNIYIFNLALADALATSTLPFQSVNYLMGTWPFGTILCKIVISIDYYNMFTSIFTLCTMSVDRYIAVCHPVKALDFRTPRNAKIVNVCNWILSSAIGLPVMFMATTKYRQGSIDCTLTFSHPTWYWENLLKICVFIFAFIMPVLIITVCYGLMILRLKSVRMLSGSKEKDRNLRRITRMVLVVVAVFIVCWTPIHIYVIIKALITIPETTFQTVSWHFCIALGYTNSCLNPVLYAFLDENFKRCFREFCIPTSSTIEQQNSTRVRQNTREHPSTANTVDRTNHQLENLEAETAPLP
(In general: Displacement assays read how much labelled ligand stays bound in the presence of the test substance.)

Assay [2] has as its target Delta-type opioid receptor (Rattus norvegicus, UniProt P33533). As to the kind of experiment: Displacement of [3H]deltorphin 2 from delta-opioid receptor in Sprague-Dawley rat brain P2 synaptosome membrane. The assay is classed as tissue-based. The method in brief: as §1
The target in assay [3] is Mu-type opioid receptor (Cavia porcellus, UniProt P97266). As to the kind of experiment: Agonist activity at mu-opioid receptor in Hartley guinea pig ileum assessed as inhibition of electrically-stimulated muscle contraction. The class given is functional, tissue-based. The method in brief: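 Myenteric plexus longitudinal muscle strips (2-3 cm) from small intestine of male Hartley guinea pigs, held in organ baths of balanced salt solution, pH 7.5. Inhibition of electrically evoked contraction was measured. IC50 (nM) was read from dose-response curves, with dermorphin as internal standard. Values are means ± SE of five or six separate assays.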
Chain of Mu-type opioid receptor (Cavia porcellus, UniProt P97266) (P97266 whole entry): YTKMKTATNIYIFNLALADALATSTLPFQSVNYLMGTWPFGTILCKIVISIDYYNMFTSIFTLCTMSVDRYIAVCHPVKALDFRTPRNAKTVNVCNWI

Assay [4] is filed under the species Rattus norvegicus. As to the kind of experiment: Selectivity for delta-opioid receptor over mu opiod receptor in Sprague-Dawley rat brain P2 synaptosome membrane. The assay is classed as tissue-based.
Assay [5] is filed under the species Rattus norvegicus. Briefly: Selectivity for mu-opioid receptor over delta opiod receptor in Sprague-Dawley rat brain P2 synaptosome membrane. The class given is tissue-based.

This note sets out measurements from ChEMBL document CHEMBL1137499, “A new opioid designed multiple ligand derived from the micro opioid agonist endomorphin-2 and the delta opioid antagonist pharmacophore Dmt-Tic” (Bioorg Med Chem, 2007).

In general, Ki refers to a dissociation constant, usually derived from enzyme kinetics or from competition with a known ligand. A word on the IC50: it is the concentration that gives 50% inhibition.

Numbered stars: 1 amine (or outer) side, 2 acyl side, 3 side chain; on linkers, the order of the positions; unused ones are H or OH. Square brackets hold non-standard residues; d marks the D form. Peptide text beside a SMILES is read from it. ξ: configuration not given here. Dmt = Cc1cc(O)cc(C)c1C[C@H](N)C(=O)O; Ethylenediamine = C(CN[*:2])N[*:1]; ξTic = O=C(O)C1Cc2ccccc2CN1

Chain of Delta-type opioid receptor (P33533 whole entry): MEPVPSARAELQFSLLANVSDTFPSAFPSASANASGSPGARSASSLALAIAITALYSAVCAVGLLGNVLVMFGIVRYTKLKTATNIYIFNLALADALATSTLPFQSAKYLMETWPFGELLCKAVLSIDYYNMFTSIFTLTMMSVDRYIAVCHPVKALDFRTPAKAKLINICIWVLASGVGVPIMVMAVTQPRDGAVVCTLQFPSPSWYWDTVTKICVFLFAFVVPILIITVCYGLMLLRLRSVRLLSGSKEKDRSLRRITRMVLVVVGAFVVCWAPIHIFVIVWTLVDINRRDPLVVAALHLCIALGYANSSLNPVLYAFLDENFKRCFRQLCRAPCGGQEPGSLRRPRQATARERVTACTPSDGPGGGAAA

Take `Cc1cc(O)cc(C)c1C[C@H](N)C(=O)N1Cc2ccccc2C[C@H]1C(=O)NCCNC(=O)[C@H](Cc1ccccc1)NC(=O)[C@H](Cc1ccccc1)NC(=O)[C@@H]1CCCN1C(=O)[C@@H](N)Cc1ccc(O)cc1`: the Ki is 1.03 nM on Mu-type opioid receptor [1] and 1.45 nM in assay [2]. The half-maximal inhibitory concentration (IC50) at Mu-type opioid receptor [3] worked out at 25.1 nM.
With `Cc1cc(O)cc(C)c1C[C@H](N)C(=O)N1Cc2ccccc2CC1C(=O)NCCN` (stereo partly drawn) (H-[Dmt]-[ξTic]-Ethylenediamine), the inhibition constant Ki on Mu-type opioid receptor [1] came out at 2.72 nM; in assay [2], 1.81 nM. In the assay filed under Rattus norvegicus [4], the Ratio Ki worked out at 3.36. Further, the IC50 at Mu-type opioid receptor [3] is 286 nM.
Regarding `Cc1cc(O)cc(C)c1C[C@H](N)C(=O)N1Cc2ccccc2CC1C(=O)NCCNC(=O)[C@H](Cc1ccccc1)NC(=O)[C@H](Cc1ccccc1)NC(=O)[C@@H]1CCCN1C(=O)[C@@H](N)Cc1ccc(O)cc1` (stereo partly drawn), the Ratio Ki in the assay listed under Rattus norvegicus [5] is 1.41.
